# Reference: ChEMBL document CHEMBL4339251, “Prenylated Bibenzyls from the Chinese Liverwort Radula constricta and Their Mitochondria-Derived Paraptotic Cytotoxic Activities” (J Nat Prod, 2019)
# Activity calls are given as the source filed them. The rule behind the calls is not given here.
# Experiments:
# [1] = tested on: A549; test: Induction of cytoplasmic vacuolization in human A549 cells at 10 uM measured within 3 hrs by optical microscopy; assay type: functional, cell-based
# Summary of the method: (§1)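 Morphology. A549 or NCI-H1299 cells were treated at 10 μM and vacuole formation was followed by optical microscopy at the indicated times.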
# [2] = tested on: A549; test: Induction of apoptosis in human A549 cells assessed as late apoptotic cells at 10 uM by annexinV-FITC and propidium iodide staining based flow cytometric analysis (reference value: 3.14%); assay type: functional
# [3] = tested on: NCI-H1299; test: Induction of cytoplasmic vacuolization in human NCI-H1299 cells at 10 uM treated for 3 hrs after pre-treatment with pan-caspase inhibitor Z-VAD-FMK for 1 hr by optical microscopy; assay type: functional, cell-based
# Summary of the method: (§2)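 Caspase-inhibitor morphology. Cells were treated with DMSO, 20 μM Z-VAD-FMK, 10 μM compound, or the combinations for 3 h, then imaged by optical microscopy.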
# [4] = tested on: NCI-H1299; test: Induction of mitochondria-derived paraptosis in human NCI-H1299 cells assessed as reduction in intensity of mitochondria fluorescence up to 24 hrs by Mito-Tracker staining based fluorescence microscopy; assay type: functional, cell-based
# Summary of the method: (§3)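 Mitochondrial fluorescence. After treatment for the indicated times, cells were stained with Mito-Tracker Red (100 nM) and 10 000 cells per sample were analysed by flow cytometry. Cells with decreased red fluorescence were gated as "pale" cells.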
# [5] = tested on: NCI-H1299; test: Induction of mitochondria dysfunction in human NCI-H1299 cells assessed as mitochondrial membrane potential incubated for 1 hr by JC-1 dye based flow cytometry relative to 0 hrs control; assay type: functional
# Summary of the method: (§4)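 Membrane potential. After treatment for the indicated times, ΔΨm was measured by JC-1 (5 μg/mL) staining and flow cytometry, relative to the 0 h control. Mean ± SD, n = 3.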
# [6] = tested on: A549; test: Induction of mitochondria-derived paraptosis in human A549 cells assessed as reduction in intensity of mitochondria fluorescence up to 24 hrs by Mito-Tracker staining based fluorescence microscopy; assay type: functional, cell-based; summary of the method: as §3
# [7] = tested on: A549; test: Induction of ROS generation in human A549 cells after 1 hr by DCFH-DA staining based flow cytometry relative to untreated control; assay type: functional
# Summary of the method: (§5)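 ROS by flow cytometry. Cells were exposed for the indicated times, then stained with DCFH-DA (10 μM). DCF mean fluorescence intensity was compared with untreated control. Mean ± SD, n = 3.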
# [8] = tested on: A549; test: Induction of apoptosis in human A549 cells assessed as necrotic cells at 10 uM by annexinV-FITC and propidium iodide staining based flow cytometric analysis (reference value: 1.44%); assay type: functional
# [9] = tested on: A549; test: Induction of ROS generation in human A549 cells by DCFH-DA staining based flow cytometry; assay type: functional, cell-based; conditions: TDE = time-dependent effect; summary of the method: as §5
# [10] = tested on: NCI-H1299; test: Induction of apoptosis in human NCI-H1299 cells assessed as necrotic cells at 10 uM by annexinV-FITC and propidium iodide staining based flow cytometric analysis (reference value: 3.17%); assay type: functional
# [11] = tested on: A549; test: Induction of apoptosis in human A549 cells assessed as induction of PARP cleavage at 2.5 to 10 uM incubated for 24 hrs by Western blot analysis; assay type: functional, cell-based
# Summary of the method: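 Western blot. Cells were cultured overnight in six-well plates, then exposed to various concentrations for 24 h before immunoblotting.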
# [12] = tested on: SMMC-7721; test: Cytotoxicity in human SMMC7721 cells assessed as reduction in cell viability incubated for 48 hrs by MTT assay; assay type: functional, cell-based; conditions: SMMC-7721, 48 h
# Summary of the method: (§6)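 MTT viability. U251 and NCI-H1299 were grown in DMEM, the other lines in RPMI 1640, each with 10% FBS, penicillin and streptomycin, at 37 °C in 5% CO2. Cells were seeded in 96-well plates overnight and exposed to a range of concentrations. MTT (5 mg/mL) was added for 4 h, formazan was dissolved in DMSO and absorbance read at 570 nm. Three independent experiments.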
# [13] = tested on: NCI-H1299; test: Cytotoxicity in human NCI-H1299 cells assessed as reduction in cell viability incubated for 48 hrs by MTT assay; assay type: functional, cell-based; conditions: NCI-H1299, 48 h; summary of the method: as §6
# [14] = tested on: A549; test: Induction of mitochondria dysfunction in human A549 cells assessed as mitochondrial membrane potential incubated for 1 hr by JC-1 dye based flow cytometry relative to 0 hrs control; assay type: functional; summary of the method: as §4
# [15] = tested on: MCF7; test: Cytotoxicity in human MCF7 cells assessed as reduction in cell viability incubated for 48 hrs by MTT assay; assay type: functional, cell-based; conditions: MCF7, 48 h; summary of the method: as §6
# [16] = tested on: NCI-H1299; test: Induction of cytoplasmic vacuolization in human NCI-H1299 cells at 10 uM measured within 3 hrs by optical microscopy; assay type: functional, cell-based; summary of the method: as §1
# [17] = tested on: HT-29; test: Cytotoxicity in human HT-29 cells assessed as reduction in cell viability incubated for 48 hrs by MTT assay; assay type: functional, cell-based; conditions: HT-29, 48 h; summary of the method: as §6
# [18] = tested on: NCI-H1299; test: Induction of apoptosis in human NCI-H1299 cells assessed as early apoptotic cells at 10 uM by annexinV-FITC and propidium iodide staining based flow cytometric analysis (reference value: 1.26%); assay type: functional
# [19] = tested on: A549; test: Induction of mitochondria-derived paraptosis in human A549 cells assessed as formation of fusion among swollen mitochondria after 6 to 24 hrs by Mito-Tracker staining based fluorescence microscopy; assay type: functional, cell-based
# Summary of the method: (§7)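 Live-cell imaging. Treated cells on coverslips were stained with Mito-Tracker Red (100 nM) at 37 °C for 30 min, washed three times with PBS and stained with Hoechst 33342 (10 μg/mL) for 15 min. Images were taken by confocal or fluorescence microscopy at the indicated times.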
# [20] = tested on: U-251; test: Cytotoxicity in human U251 cells assessed as reduction in cell viability incubated for 48 hrs by MTT assay; assay type: functional, cell-based; conditions: U-251, 48 h; summary of the method: as §6
# [21] = tested on: NCI-H1299; test: Induction of mitochondria-derived paraptosis in human NCI-H1299 cells assessed as formation of fusion among swollen mitochondria after 6 to 24 hrs by Mito-Tracker staining based fluorescence microscopy; assay type: functional, cell-based; summary of the method: as §7
# [22] = tested on: NCI-H1299; test: Induction of apoptosis in human NCI-H1299 cells assessed as late apoptotic cells at 20 uM by annexinV-FITC and propidium iodide staining based flow cytometric analysis (reference value: 3.29%); assay type: functional
# [23] = tested on: A549; test: Induction of apoptosis in human A549 cells assessed as early apoptotic cells at 10 uM by annexinV-FITC and propidium iodide staining based flow cytometric analysis (reference value: 1.47%); assay type: functional
# [24] = tested on: A549; test: Induction of cytoplasmic vacuolization in human A549 cells at 10 uM treated for 3 hrs after pre-treatment with pan-caspase inhibitor Z-VAD-FMK for 1 hr by optical microscopy; assay type: functional, cell-based; summary of the method: as §2
# [25] = tested on: NCI-H1299; test: Induction of apoptosis in human NCI-H1299 cells assessed as early apoptotic cells at 20 uM by annexinV-FITC and propidium iodide staining based flow cytometric analysis (reference value: 1.26%); assay type: functional
# [26] = tested on: A549; test: Induction of mitochondria-derived paraptosis in human A549 cells assessed as formation of fluorescent vacuoles after 3 hrs by Mito-Tracker staining based fluorescence microscopy; assay type: functional, cell-based; summary of the method: as §7
# [27] = tested on: A549; test: Cytotoxicity in human A549 cells assessed as reduction in cell viability at 5 uM incubated for 24 hrs in presence of pan-caspase inhibitor Z-VAD-FMK by MTT assay; assay type: functional, cell-based
# [28] = tested on: NCI-H1299; test: Cytotoxicity in human NCI-H1299 cells assessed as reduction in cell viability at 5 uM incubated for 24 hrs in presence of pan-caspase inhibitor Z-VAD-FMK by MTT assay; assay type: functional, cell-based
# [29] = tested on: A549; test: Induction of apoptosis in human A549 cells assessed as necrotic cells at 20 uM by annexinV-FITC and propidium iodide staining based flow cytometric analysis (reference value: 1.44%); assay type: functional
compound,measurement,setting,value
COC(=O)c1c(CCc2ccccc2)cc(O)c(CC=C(C)C)c1O,Activity,[1],Active
same,Activity,[2],3.39%
same,Activity,[3],Active
same,Activity,[4],Active
same,Activity,[5],25%
same,Activity,[6],Active
same,fold change (FC),[7],20
same,Activity,[8],2.02%
same,Activity,[9],Tde
same,Activity,[10],3.75%
same,Activity,[11],inactive
same,IC50,[12],8.6 µM
same,IC50,[13],5.1 µM
same,Activity,[14],50%
same,IC50,[15],10.2 µM
same,Activity,[16],Active
same,IC50,[17],5 µM
same,Activity,[18],0.57%
same,Activity,[19],Active
same,IC50,[20],9 µM
same,Activity,[21],Active
same,Activity,[22],2.95%
same,Activity,[23],0.75%
same,Activity,[24],Active
same,Activity,[25],1.11%
same,Activity,[26],Active
same,Activity,[27],Active
same,Activity,[28],Active
same,Activity,[29],1.73%
